According to ChEMBL document CHEMBL4513216, “Probing the Open Global Health Chemical Diversity Library for Multistage-Active Starting Points for Next-Generation Antimalarials” (ACS Infect Dis, 2020):

Experiment: Toxicity liver stage against HepG2, at 10uM
Type: cell-based
Set-up: test concentration 10 uM, cell line HepG2-A16-CD81EGFP
Settings: human, HepG2-A16-CD81EGFP cells; read-out: INHIBITION
How it was run: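 Uninfected HepG2-A16-CD81EGFP cells, 3 × 10^3 per well, 1536-well, plated on prespotted compound at 10 μM final, parasite-free screening media added to match infected plates; puromycin 10 μM positive, DMSO 0.5% negative; run in parallel with 48 h PbLuc assay at 37 °C, 5% CO2; viability by CellTiter-Glo luminescence, normalized to controls.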

Structure (SMILES) | cytotoxicity at 10 µM [%]
Cc1ccc2c(c1)Oc1ncccc1C(=O)N2 | 5.15
CN1C[C@@H](NC(=O)c2ccccc2)C[C@H]1c1nc(-c2cnccn2)no1 | 9.68
COc1ccc(CNC2(Cc3cc(CC(C)C)on3)COC2)cc1 | 4.71
CCN(CC)CCNC(=O)CCc1c(C)nn(-c2ccccc2Cl)c1C | -0.61
COCC(=O)N1CC2=CC(C)(C)COc3ccc(OC)c(c32)C1 | -2.59
CC(C)[C@H](NC(=O)NC1CCS(=O)(=O)C1)C(=O)NCc1ccccc1 (some centres not stated) | 7.39
COc1c[nH]c(C(=O)N2CCN(c3ccccc3)CC2)cc1=O | 0.0868
O=C(Nc1cccnc1-n1cc(Cl)cn1)C1CCCC1 | -43.3
O=C1CSC(c2cccnc2)c2c(n(C3CCOCC3)[nH]c2=O)N1 (configuration not stated) | -7.95
COc1ccc(OC)c(S(=O)(=O)NCC2(OC)CCSC2)c1 (configuration not stated) | -12.8
CN(C(=O)Cn1nc(-c2ccccc2Cl)ccc1=O)C1CCS(=O)(=O)C1 (configuration not stated) | 1.96
NC1CCN(c2nccn3c(=O)[nH]nc23)CC1 | 3.65
O=C(NCc1ccco1)c1[nH]nc2c1CS(=O)(=O)CC2 | 14.8
CC(Nc1ncnc2c1NC(=O)CN2)c1ccc2c(c1)OCO2 (configuration not stated) | 8.19
C=Cn1ncc(CN2CCC(c3ncc(Cl)cc3S(C)(=O)=O)CC2)c1C | 6.29
Cc1nn(C)c(C)c1-c1ccc(=O)n(C(C)C(=O)NC2CCCCC2)n1 (configuration not stated) | 1.94
Cc1cc(-c2cnc(N3CCN(C)CC3)nc2C(C)C)on1 | -5.97
CC(C)C(=O)N1CCCC(c2ncncc2-c2ccncc2)C1 (configuration not stated) | -6.62
CS(=O)(=O)N1CC2(CCN(CC3CCCCC3)C2)Cc2ccccc21 (configuration not stated) | 23.3
O=C(c1cscn1)N1CCC2(COc3ncccc3S(=O)(=O)N2)C1 (configuration not stated) | 7.22
CCN(CC)C(=O)c1cnc(Sc2nccn2C)c(Cl)c1 | -61.1
Cn1nc(C(=O)NCc2ccc(OC3CCCCC3)nc2)ccc1=O | 21.3
Cc1ccc(C(=O)NC2CCN(S(C)(=O)=O)CC2)c(=O)[nH]1 | 15.7

Structure (SMILES) | cytotoxicity at 10 µM [%]
COc1ccccc1C(N)CC(C)C (configuration not stated) | 6
Cc1nc(C2NC3(CCCC3)C(=O)N2CC2CC2)cs1 (configuration not stated) | -6.09
CN(C)CCCNC(=O)c1ccnc(OCc2ccccc2)c1 | -11.5
CCc1nc(CN(C)CC(=O)OC(C)(C)C)cs1 | 3.91
Cc1ccccc1-n1cnnc1SCC1CCCCO1 (configuration not stated) | 11.8
CCn1ccnc1CN1CCC(N(Cc2ncc(C)o2)C(C)=O)C1 (configuration not stated) | 11.5
CN(C)C(=O)c1ccccc1NCCCOc1cccc(C#N)c1 | 4.52
COCc1nc(C(=O)N2CCN(c3nccc(OC)n3)CC2)cs1 | -7.68
CCc1nnc2n1CCN(Cc1csc(-c3ccccc3)n1)C2 | -6.29
CCOc1ccc(C2CCCN2Cc2nnnn2C2CC2)cc1 (configuration not stated) | 6.26
COCCOCC(=O)NC(C#N)c1c(F)cccc1Cl (configuration not stated) | 19.6
FC(F)CN1CCC(NCc2ccc(-n3cccn3)nc2)CC1 | 10.6
Cc1nc(CNC2CCN(Cc3ccccc3)C2)sc1C (configuration not stated) | 2.86
Cc1cc(OCc2cccc(F)c2)ccc1NC(=O)C(C)NC(N)=O (configuration not stated) | -1.47
CC(C)n1cnnc1C1CCCN(S(=O)(=O)CCCC#N)C1 (configuration not stated) | -3.46
O=C(CN(CC1CCC1)CC(F)(F)F)N1CCCC1 | 1.84
Cc1cc(C)cc(OCCC(=O)NC2CC(=O)N(C)C2)c1 (configuration not stated) | -1.68
O=C(CCOc1ccccc1F)N1CCOCC1 | -4.4
CC(C)(CCS(C)(=O)=O)CNc1ccc2ccc(F)cc2n1 | -6.01
Cc1ccc(NC(=O)CSCc2cccnc2)nc1 | -46.4
c1ccc(-c2noc(C3CCN(CCCn4cncn4)CC3)n2)cc1 | -14.3
CCOCc1ccccc1NC(=O)NC1CCN(c2ncccn2)CC1 | -4.78
Cn1cc(NC(=O)c2ccccn2)cc(Cl)c1=O | 7.7

Structure (SMILES) | cytotoxicity at 10 µM [%]
Cn1cc(-c2csc(N3CCN(C(=O)OC(C)(C)C)CC3)n2)cn1 | 23.2
CCc1nc(CC(=O)NCC(Cc2ccc(F)cc2)C(N)=O)cs1 (configuration not stated) | -0.86
COCC1CN(C(=O)c2ccnnc2)Cc2c1cnn2C (configuration not stated) | -3.09
COc1cc(C(C)=O)ccc1OC12CCCN(CC1)C2 (configuration not stated) | 10.2
COCCC(=O)N1CCCCC1c1ccc(F)cc1 (configuration not stated) | -41.3
Cn1ccnc1C(=O)N1CCCC(Cn2cc(CO)nn2)C1 (configuration not stated) | -1.88
CCc1cc(NCCNC(C)=O)nc(N2CCCC2)n1 | -6.77
C1=CCN(c2nc(CC3CC3)nc3c2CCN(C2CCOCC2)CC3)C1 | 0.0776
CSc1cccc(CN2CCC(CCC(=O)Nc3ccccc3)CC2)c1 | -2.48
O=C(N[C@@H]1c2ccccc2C[C@@H]1O)C1CCN(Cc2ccco2)CC1 | -0.647
COCCCNc1ncnc2c1CCN(C(=O)CC1C=CCC1)CC2 (configuration not stated) | 5.97
COc1ccc([C@@H]2C[C@H](NC(C)=O)C[C@H](CCc3ccccc3)O2)cn1 | -3.13
Cc1noc(C)c1CN1CCCC1c1nc(-c2ccccc2)no1 (configuration not stated) | -39.2
CC(C)N1CCCCC1CCn1cnc2cc(C(F)(F)F)ccc2c1=O (configuration not stated) | -5.98
CNc1cc(C(=O)N(C)Cc2cc(-c3cccs3)n[nH]2)ccn1 | -9.22
CCOc1ccc(C(C)Nc2ncnc3c2CCNC3)cc1OCC (configuration not stated) | -8.81
CCCc1cc(N2CCC(NC3CCS(=O)(=O)C3)CC2)nc(C)n1 (configuration not stated) | -6.65
Cc1ccc(CN2CCN(C3CCSCC3)CC2CCO)o1 (configuration not stated) | -3.96
COc1cc(C)sc1C(=O)N1CCCCC1c1ccccn1 (configuration not stated) | 0.864
COc1cc(-c2cccc3c2OC(CN)C3)cc(OC)c1OC (configuration not stated) | -42.6
N#Cc1cccc(NC2CC(=O)N(C3Cc4ccccc4C3)C2)n1 (configuration not stated) | -141
CNC(=O)[C@@H]1C[C@H](N)CN1S(=O)(=O)c1cc(Cl)cc(Cl)c1O | 1.68
Cn1ccnc1C1CCCN(C(=O)c2cc(F)cc(F)c2)C1 (configuration not stated) | 18.4

Structure (SMILES) | cytotoxicity at 10 µM [%]
c1ccc(-c2cccc(-c3ccn(CCN4CCCCC4)n3)c2)nc1 | -4.73
CN1C[C@@H](NC(=O)c2cc(F)cc(F)c2)C[C@H]1C(=O)NCc1ncc[nH]1 | -6.25
CCOc1cc(CN2CCCC2)ccc1Oc1cccc(C#N)n1 | -1.83
COCCc1noc(CN(C)c2nc(C)cc(C)n2)n1 | 0.801
CCN(CC)S(=O)(=O)N1CCC(c2nccn2Cc2ccccn2)CC1 | 0.136
CN1C[C@H]2CNC[C@@]2(C(=O)N2CCN(c3ncccc3C#N)CC2)C1 | 2.12
CC(C)C(=O)N1CCN(Cc2cc(-c3ccncc3)nn2C)CC1 | 0.59
CC(C)Cc1cc(NC(=O)c2ccncc2)n(C)n1 | -0.502
CC(C)c1nccn1C1CCCN(C(=O)c2cc(C3CC3)on2)C1 (configuration not stated) | -7.37
CC(C)c1n[nH]c(C2CN(C(=O)c3cnccn3)CCO2)n1 (configuration not stated) | 2.16
CCc1nc(C(=O)N2CCCC2)nn1-c1c(Cl)cccc1Cl | -2.04
CCOc1cc(C(=O)N2CCCC(c3nc(C)c(C)s3)C2)ccn1 (configuration not stated) | -3.92
O=C(CN1CCCC1Cn1cccn1)NCCOc1cccc(F)c1 (configuration not stated) | -3.54
Cc1cnn(CC2CCCN2c2ncnc3ccsc23)c1 (configuration not stated) | 13.6
Cc1nc(C)n(CC2CCCN(Cc3ccccc3C#N)C2)n1 (configuration not stated) | -16.4
CC(C)(C)c1nc(CC(=O)N2CCCC(n3cncn3)C2)cs1 (configuration not stated) | -11.2
CC(=O)N1CCN(C(=O)NCc2cccnc2OC(C)C)CC1 | -17.5
CCOc1ccc(C#N)cc1NCC(=O)NC(=O)Nc1ccccc1 | -11.8
CCc1ccc(C(N)c2cccc(S(C)(=O)=O)c2)cc1 (configuration not stated) | -10.9
COC(=O)C(c1cc(F)ccc1F)N(C)C(=O)c1cnccn1 (configuration not stated) | 6.43
CCCc1n[nH]c(C2CN(C(=O)Cn3ccccc3=O)CCO2)n1 (configuration not stated) | -1.33
Cc1ccc(CCC(=O)N2CCCC(c3cc(C(N)=O)[nH]n3)C2)cc1 (configuration not stated) | -4.33
Cc1nccn1-c1cc(CNC(=O)CCNC(=O)C2CCCC2)ccn1 | -2.06

Structure (SMILES) | cytotoxicity at 10 µM [%]
COc1cccc(OCCNC(=O)CN2CCN(C)CC2C)c1 (configuration not stated) | -2.5
CC(c1nc(C2CC2)no1)N1CCN(CCOCC(F)(F)F)CC1 (configuration not stated) | -8.6
COCCNC(=O)C1(c2ccccc2C)CCOCC1 | -9.04
Cc1nc(-c2ccsc2)ccc1C(=O)NCCN1CCOCC1 | -10.2
CCn1ccnc1CN1CCN(Cc2ccc(C#N)cc2)CC1 | -9.62
CC(C)c1nc2n(n1)CC(NCc1nnnn1C1CC1)CC2 (configuration not stated) | -1.4
CC(NC(=O)COc1ccc(F)cc1)c1nnc2n1CCCCC2 (configuration not stated) | -8.99
CCc1n[nH]c(C2CN(CCc3cccs3)CCO2)n1 (configuration not stated) | 3.83
Cc1noc([C@@H](C)NCc2cccc(Cl)c2)c1C(=O)O | -0.802
CCC(CN1CCCCC1)NC(=O)C1(c2ccc(F)cc2)CC1 (configuration not stated) | 1.69
COc1cccc(CN2CCC(c3cc(O)nc(C)n3)C2)c1 (configuration not stated) | -0.542
c1cc(CN2CCO[C@H]3[C@H](OCCN4CCCC4)CC[C@@H]32)co1 | 6.49
O=C1C[C@H]2[C@@H](CCN2C(=O)c2ccc[nH]2)N1CCN1CCCC1 | -4.28
CN(C)CCN1CCOCC2(CCCN(C(=O)c3cccn3C)C2)C1 (configuration not stated) | 4.87
Cn1cc(CN2CC(C(=O)Nc3ccccc3)C3(CCOCC3)C2)cn1 (configuration not stated) | -1.96
CN(Cc1ccccn1)C(=O)c1nn(C)c2c1CCN(CC1CC1)C2 | -1.68
O=C(NC[C@]12COC[C@H]1CN(Cc1nccs1)C2)c1cscn1 | -1.11
COc1cccc(C2c3c(n[nH]c3C)N=C3COC(=O)C32)c1O (configuration not stated) | 65.8
Cc1ccc(-n2cccn2)cc1S(=O)(=O)N1C[C@H]2CC[C@@H](C1)N(C)C2 | 1.62
Cn1nc(C2CCCC2)c(-c2ccc3c(c2)OCO3)c1N | -51.5
